Assay results taken from ChEMBL document CHEMBL1131072, “Synthesis, physicochemical properties, and evaluation of N-substituted-2-alkyl-3-hydroxy-4(1H)-pyridinones” (J Med Chem, 1998).

Test system: not listed separately
Assay: Partition coefficient (logD7.4)
Format: physicochemical
Conditions: octanol/water, pH 7.4
In short: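 Shake-flask used a 100:1 or 1:100 phase ratio, 1 h stirring, centrifugation, and aqueous absorbance, repeated at least four times. Fe complexes were made at 10:1 ligand:Fe (10^-3/10^-4 M) and read at 460 nm. Reported as mean ± SD.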

| SMILES | logD |
| --- | --- |
| COCC(C)n1ccc(=O)c(O)c1C (stereo not drawn) | -0.26 |
| CCc1c(O)c(=O)ccn1CCOC | 0.04 |
| Cc1c(O)c(=O)ccn1CC(C)C | 0.65 |
| Cc1nccc(O)c1O | -0.5 |
| Cc1c(O)c(=O)ccn1C(C)C | 0.05 |
| CCc1nccc(O)c1O | 0.05 |
| CCc1c(O)c(=O)ccn1CCCO | -0.32 |
| Cc1c(O)c(=O)ccn1CC(C)(C)O | -0.77 |
| CNC(=O)CCn1ccc(=O)c(O)c1C | -1.15 |
| CCCn1ccc(=O)c(O)c1CC | 0.7 |
| Cc1c(O)c(=O)ccn1C(CO)CO | -1.7 |

Further lines, results first:

| logD | SMILES |
| --- | --- |
| -0.41 | COCCn1ccc(=O)c(O)c1C |
| -0.66 | CCN(C)C(=O)CCn1ccc(=O)c(O)c1C |
| 0.12 | CCOCCCn1ccc(=O)c(O)c1C |
| -0.82 | CCNC(=O)CCn1ccc(=O)c(O)c1C |
| -2.75 | Cc1c(O)c(=O)ccn1CCCC(=O)O |
| -0.36 | CCN(CC)C(=O)CCn1ccc(=O)c(O)c1C |
| 0.7 | CCCCn1ccc(=O)c(O)c1C |
| 0.21 | CCOC(Cn1ccc(=O)c(O)c1C)OCC |
| -1.08 | CNC(=O)CCCn1ccc(=O)c(O)c1C |
| -0.77 | COC(=O)CCn1ccc(=O)c(O)c1C |
| 1.22 | CCCCn1ccc(=O)c(O)c1CC |
| 1.89 | CCCCCCn1ccc(=O)c(O)c1C |

Test system: Rattus norvegicus
Assay: The dose of the iron chelator administered in the bile duct-cannulated rats.
Format: functional
Conditions: not given
In short: (§1)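 Non-iron-overloaded male Fischer rats (200–240 g) with bile-duct cannulas in metabolic cages. Control bile/urine was collected for 3 h; chelator was then given subcutaneously or by gavage. Bile was collected in 3-h fractions over 24 h, plus 24-h urine. Iron was measured by bathophenanthroline colorimetry (TCA/HCl, 65 °C 4 h, A535) against iron standards after blank subtraction.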

| SMILES | Dose [mg/kg] |
| --- | --- |
| Cc1c(O)c(=O)ccn1CC(O)CO (stereo not drawn) | 143 |

Test system: Rattus norvegicus
Assay: The amount iron excretion in the bile duct-cannulated rats when iron chelator administered orally at dose 142 mg/kg
Format: functional
Conditions: route oral
In short: as §1

| SMILES | Iron excretion [µg/kg] |
| --- | --- |
| CCc1c(O)c(=O)ccn1CCCO | 265 |

Test system: Rattus norvegicus
Assay: The amount iron excretion in the bile duct-cannulated rats when iron chelator administered orally.
Format: functional
Conditions: not given
In short: as §1

| SMILES | Iron excretion [µg/kg] |
| --- | --- |
| Cc1c(O)c(=O)ccn1CC(O)CO (stereo not drawn) | 104 |

Test system: Rattus norvegicus
Assay: The amount iron excretion in the bile duct-cannulated rats when iron chelator administered subcutaneously at dose 142 mg/kg
Format: functional
Conditions: route subcutaneous
In short: as §1

| SMILES | Iron excretion [µg/kg] |
| --- | --- |
| CCc1c(O)c(=O)ccn1CCCO | 634 |

Test system: Rattus norvegicus
Assay: The amount iron excretion in the bile duct-cannulated rats when iron chelator administered subcutaneously.
Format: functional
Conditions: not given
In short: as §1

| SMILES | Iron excretion [µg/kg] |
| --- | --- |
| Cc1c(O)c(=O)ccn1CC(O)CO (stereo not drawn) | 142 |
